The record followed here is ChEMBL document CHEMBL5143669, “Stapled peptides as scaffolds for developing radiotracers for intracellular targets: Preliminary evaluation of a radioiodinated MDM2-binding stapled peptide in the SJSA-1 osteosarcoma model” (Bioorg Med Chem Lett, 2022).

SMILES strings stand for the structures.

A short description of data set [1]: Biodistribution in Lung of athymic mouse xenografted with human SJSA-1 cells at 166.5 kBq, iv after 30 mins by automated gamma counting method. Particulars: in vivo, 0.5 h. The data set is classed as ADME, organism-based. The essentials: (§1)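 125I-labeled peptide (166.5 kBq in 100 μL) was injected via tail vein into athymic mice bearing flank SJSA-1 xenografts, n = 5 per time point. Tumors, blood and major organs were gamma-counted at 0.5, 2, 6 and 24 h post-injection. Values are %ID/g.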

Data set [2] is described as follows: Biodistribution in Large intestine of athymic mouse xenografted with human SJSA-1 cells at 166.5 kBq, iv after 30 mins by automated gamma counting method. Particulars: in vivo, 0.5 h. Type of data set: ADME, organism-based. The method, boiled down:
as §1

A short description of data set [3]: Biodistribution in Heart of athymic mouse xenografted with human SJSA-1 cells at 166.5 kBq, iv after 2 hrs by automated gamma counting method. Type of data set: ADME, organism-based. Particulars: in vivo. The essentials: as §1
The nature of data set [4]: Biodistribution in Skin of athymic mouse xenografted with human SJSA-1 cells at 166.5 kBq, iv after 2 hrs by automated gamma counting method. The data set is classed as ADME, organism-based, Skin of body. Particulars: in vivo. The method, boiled down:
as §1

Data set [5] in a line: Biodistribution in Spleen of athymic mouse xenografted with human SJSA-1 cells at 166.5 kBq, iv after 6 hrs by automated gamma counting method. The data set is classed as ADME, organism-based. Particulars: in vivo. The essentials:
as §1

A short description of data set [6]: Biodistribution in Lung of athymic mouse xenografted with human SJSA-1 cells at 166.5 kBq, iv after 6 hrs by automated gamma counting method. The data set is classed as ADME, organism-based. Particulars: in vivo. The essentials:
as §1

Data set [7] in a line: Biodistribution in Heart of athymic mouse xenografted with human SJSA-1 cells at 166.5 kBq, iv after 6 hrs by automated gamma counting method. The data set is classed as ADME, organism-based. As to conditions: in vivo. The essentials: as §1
The nature of data set [8]: Biodistribution in Large intestine of athymic mouse xenografted with human SJSA-1 cells at 166.5 kBq, iv after 6 hrs by automated gamma counting method. Type of data set: ADME, organism-based. Particulars: in vivo. The essentials: as §1
The nature of data set [9]: Biodistribution in Thyroid of athymic mouse xenografted with human SJSA-1 cells at 166.5 kBq, iv after 6 hrs by automated gamma counting method. Type of data set: ADME, organism-based, Thyroid gland. As to conditions: in vivo. The method, boiled down: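 Athymic mice bearing flank SJSA-1 xenografts received 125I-SIB-labeled peptide (166.5 kBq, 100 μL) by tail vein; groups of five per time point. Tumor, blood and organs were taken at 0.5–24 h and counted by gamma counter; values expressed as %ID/g.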

Data set [10] in a line: Biodistribution in Bone of athymic mouse xenografted with human SJSA-1 cells at 166.5 kBq, iv after 24 hrs by automated gamma counting method. Type of data set: ADME, organism-based, Bone element. As to conditions: in vivo. The method, boiled down:
as §1

With `CC(=O)NC(CCCCNC(=O)c1cccc([125I])c1)C(=O)NCCCCCC(=O)N[C@H](C(=O)N[C@@H](CO)C(=O)N[C@@H](Cc1ccccc1)C(=O)N[C@@]1(C)CCCCCC/C=C/CCC[C@@](C)(C(=O)N[C@@H](CCC(=O)O)C(=O)N[C@@H](CC(N)=O)C(=O)N[C@@H](Cc2ccccc2)C(N)=O)NC(=O)[C@H](CC(C)C)NC(=O)[C@H](CC(C)C)NC(=O)[C@H](C)NC(=O)[C@H](Cc2c[nH]c3ccccc23)NC(=O)[C@H](Cc2ccc(O)cc2)NC(=O)[C@H](CCC(=O)O)NC1=O)[C@@H](C)O` (stereo not given in full), the Drug uptake in [1] is 4.27 % ID/g; in data set [2] it was 0.06 % ID/g; in data set [3], 2.44 % ID/g; in data set [4], 0.88 % ID/g; in [5] it was 1.99 % ID/g; in [6], 2.49 % ID/g. The Drug uptake in [7] turned out to be 2.14 % ID/g; in [8], 4.44 % ID/g; in data set [9], 1.19 % ID/g; in data set [10], 0.16 % ID/g.
